Blank lines part the entries; values can stand above or below the molecule they belong to. Activity calls are given as the source filed them. No cut-off for these calls is given here.
Legend:
[1] = Apparent terminal half life in Sprague-Dawley rat at 5 mg/kg, iv by LC/MS/MS analysis; type: ADME, organism-based; parameters: dose 5 mg/kg, route intravenous; conditions: in vivo, read-out: betat1/2(app) (converted)
[2] = Whole body plasma clearance in Sprague-Dawley rat at 5 mg/kg, iv by LC/MS/MS analysis; type: ADME, organism-based; parameters: dose 5 mg/kg, route intravenous
[3] = tested on: Hepatitis C virus; assay: Antiviral activity against Hepatitis C virus genotype 1b Con1 after 4 days by cell-based replicon assay; type: functional, organism-based, Hepacivirus hominis; conditions: isolate Con1, 96 h
[4] = Inhibition of Hepatitis C virus genotype 1a H77 recombinant NS3/4A protease expressed in Escherichia coli BL21 (DE3) cell using Ac-Asp-Glu-Asp(EDANS)-Glu-Glu-Abu[C(O)-O]-Ala-Ser-Lys(DABCYL)-NH2 as substrate by FRET assay; parameters: species or system Hepatitis C virus (isolate H77)
[5] = Cytotoxicity against human HuH7 cells; type: cell-based; conditions: Huh-7 cells
[6] = Oral bioavailability in Sprague-Dawley rat at 15 mg/kg administered via gavage by LC/MS/MS analysis; type: ADME, organism-based; conditions: in vivo
[7] = AUC in Sprague-Dawley rat at 15 mg/kg, po administered via gavage by LC/MS/MS analysis; type: ADME, organism-based; parameters: dose 15 mg/kg, route oral; conditions: plasma
[8] = AUC in intraduodenally dosed Sprague-Dawley rat plasma measured over 4 hrs by LC/MS/MS analysis; type: ADME, organism-based; parameters: time < 4 hr, route intraduodenal; conditions: Sprague-Dawley, plasma
Outline: (§1)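 Abbreviated rat screen: surgically prepared rats were dosed intraduodenally. Plasma was sampled over 4 h, and liver was collected at the 4 h end point. Plasma was precipitated with two volumes of ACN plus internal standard. Liver was weighed and homogenized in 2 volumes of 20% Hanks buffered salt solution/80% ACN. Both were quantified by LC/MS/MS.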

[9] = tested on: Liver; assay: Drug uptake in intraduodenally dosed Sprague-Dawley rat liver measured per gm of tissue over 4 hrs by LC/MS/MS analysis; type: ADME, organism-based; conditions: in vivo, other; outline: as §1
[10] = Half life in rat liver microsomes at 3 uM by LC/MS/MS analysis; type: ADME
Outline: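 Pooled liver microsomes were run in triplicate per species. Each incubation held 3 μM test compound in 0.1 M potassium phosphate pH 7.4 at 37 °C, with 0.9 mg/mL microsomal protein, 0.033 mM MgCl2 and an NADPH-regenerating system. Proteins were precipitated with two volumes of ACN containing internal standard, and supernatants were analysed by LC/MS/MS.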

[11] = Genotoxicity in micronucleus (unknown origin)
[12] = tested on: Hepatitis C virus; assay: Antiviral activity against Hepatitis C virus genotype 1a H77 assessed as inhibition of HCV replicon-encoded Renilla luciferase reporter activity after 4 days by cell-based HCV replicon assay; type: functional, organism-based, Hepacivirus hominis; conditions: genotype 1a H77, 96 h
[13] = tested on: Homo sapiens; assay: Cardiovascular toxicity in Hepatitis C virus genotype 1 infected human assessed as junctional rhythm disturbances at 120 mg, po by electrocardiography; type: organism-based; conditions: in vivo
[14] = tested on: Homo sapiens; assay: Cardiovascular toxicity in Hepatitis C virus genotype 1 infected human assessed as PR-interval prolongation at 120 mg, po by electrocardiography; type: organism-based; conditions: in vivo
[15] = tested on: Homo sapiens; assay: Cardiovascular toxicity in Hepatitis C virus genotype 1 infected human assessed as mild bradycardia at 120 mg, po by electrocardiography; type: organism-based; conditions: in vivo
[16] = tested on: Homo sapiens; assay: Cardiovascular toxicity in healthy human assessed as junctional rhythm disturbances at 120 mg, po by electrocardiography; type: organism-based; conditions: in vivo
[17] = tested on: Homo sapiens; assay: Cardiovascular toxicity in healthy human assessed as PR-interval prolongation at 120 mg, po by electrocardiography; type: organism-based; conditions: in vivo
[18] = tested on: Homo sapiens; assay: Cardiovascular toxicity in healthy human assessed as mild bradycardia at 120 mg, po by electrocardiography; type: organism-based; conditions: in vivo
[19] = tested on: Hepatitis C virus; assay: Antiviral activity against Hepatitis C virus genotype 1 infected in human assessed as reduction in plasma viral load administered orally measured after 12 hrs; type: functional, organism-based; conditions: Hepacivirus hominis
Outline: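 HCV genotype 1-infected subjects received single oral doses of 10, 60 or 120 mg. Plasma HCV RNA was followed, and mean log10 reduction in viral load was read 12 h after dosing.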

[20] = Terminal half life in po dosed human; type: ADME, organism-based; conditions: in vivo, read-out: beta t1/2 (converted)
[21] = Tmax in po dosed human; type: ADME, organism-based; conditions: in vivo
[22] = tested on: Salmonella typhimurium; assay: Mutagenicity in Salmonella typhimurium by Ames test; type: toxicity, organism-based; conditions: salmonella enterica subsp. enterica serovar typhimurium
[23] = target: Cytochrome P450 3A4 (Homo sapiens, UniProt P08684); assay: Inhibition of CYP3A4 (unknown origin); type: ADME
[24] = Binding affinity to P-glycoprotein (unknown origin); type: ADME; conditions: human
[25] = Drug uptake into human hepatocytes by silicone oil layer method; type: ADME, cell-based, Hepatocyte
[26] = Drug uptake into dog hepatocytes by silicone oil layer method; type: ADME, cell-based, Canis lupus familiaris, Hepatocyte
[27] = Drug uptake into Sprague-Dawley rat hepatocytes by silicone oil layer method; type: ADME, cell-based, Hepatocyte
[28] = Ratio of drug level in liver to plasma in Beagle dog at 14 mg/kg, po measured after 24 hrs by LC/MS/MS analysis; type: ADME, organism-based, Canis lupus familiaris; parameters: dose 14 mg/kg, route oral
Outline: (§2)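 Single oral dose (dog 14 mg/kg, rat 15 mg/kg), with liver and plasma sampled 24 h post-dose. Plasma was precipitated with two volumes of ACN containing internal standard and centrifuged. Tissue was weighed and homogenized in 2 volumes of 20% Hanks buffer/80% ACN. LC/MS/MS used a C18 column at 60 °C, ammonium formate/formic acid water–methanol gradient, and SRM detection. LLQ was 5 nM. Ratio is liver over plasma level.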

[29] = Ratio of drug level in liver to plasma in Sprague-Dawley rat at 15 mg/kg, po administered via gavage measured after 24 hrs by LC/MS/MS analysis; type: ADME, organism-based; parameters: dose 15 mg/kg, route oral; outline: as §2
[30] = Oral bioavailability in cynomolgus monkey at 3 mg/kg administered via gavage by LC/MS/MS analysis; type: ADME, organism-based, Macaca fascicularis; conditions: in vivo
[31] = Oral bioavailability in Beagle dog by LC/MS/MS analysis; type: ADME, organism-based, Canis lupus familiaris; conditions: in vivo
[32] = tested on: Human immunodeficiency virus; assay: Antiviral activity against Human immunodeficiency virus; type: functional, organism-based
[33] = tested on: Canine parainfluenza virus; assay: Antiviral activity against Canine parainfluenza virus; type: functional
[34] = tested on: Bovine viral diarrhea virus 1; assay: Antiviral activity against Bovine viral diarrhea virus; type: functional, organism-based

Sequence of Cytochrome P450 3A4 (P08684 whole entry): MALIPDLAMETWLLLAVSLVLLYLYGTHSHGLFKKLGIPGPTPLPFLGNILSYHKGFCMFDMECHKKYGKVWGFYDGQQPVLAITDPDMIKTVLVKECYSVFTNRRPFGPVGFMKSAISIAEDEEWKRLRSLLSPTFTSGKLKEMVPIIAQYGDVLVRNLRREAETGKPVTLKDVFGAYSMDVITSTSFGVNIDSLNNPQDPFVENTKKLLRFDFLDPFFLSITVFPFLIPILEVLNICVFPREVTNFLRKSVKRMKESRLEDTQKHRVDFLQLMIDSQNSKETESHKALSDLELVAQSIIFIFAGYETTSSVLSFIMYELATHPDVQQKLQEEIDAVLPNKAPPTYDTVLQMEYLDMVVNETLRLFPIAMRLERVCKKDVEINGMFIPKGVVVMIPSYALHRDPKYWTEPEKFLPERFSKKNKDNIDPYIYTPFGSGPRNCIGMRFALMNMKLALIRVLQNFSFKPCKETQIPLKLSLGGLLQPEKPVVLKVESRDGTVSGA

- half-life [1]: 0.67 h
- clearance [2]: 49 mL/min/kg
- EC50 [3]: 70 nM
- IC50 [4]: 9 nM
- bioavailability [6]: 3%
- AUC [7]: 0.13 µM·h
SMILES: C=C[C@@H]1C[C@]1(NC(=O)[C@@H]1C[C@@H](Oc2nccc3cc(OC)ccc23)CN1C(=O)[C@@H](NC(=O)O[C@H]1CCOC1)C(C)(C)C)C(=O)NS(=O)(=O)C1CC1
- CC50 [5]: > 100000 nM

- half-life [1]: 2.9 h
- clearance [2]: 7.8 mL/min/kg
- EC50 [3]: 33 nM
- IC50 [4]: 2 nM
- bioavailability [6]: 28%
- AUC [7]: 10.5 µM·h
SMILES: C=C[C@@H]1C[C@]1(NC(=O)[C@@H]1C[C@@H](Oc2nccc3cc(OC)ccc23)CN1C(=O)[C@@H](NC(=O)OC(C)(C)C)C(C)C)C(=O)NS(=O)(=O)C1CC1
- CC50 [5]: > 100000 nM

- half-life [1]: 4.2 h
- clearance [2]: 17 mL/min/kg
- EC50 [3]: 22 nM
- IC50 [4]: 6 nM
- bioavailability [6]: 4%
- AUC [7]: 0.58 µM·h
SMILES: CC[C@@H]1C[C@]1(NC(=O)[C@@H]1C[C@@H](Oc2nccc3cc(OC)ccc23)CN1C(=O)[C@@H](NC(=O)OC(C)(C)C)C(C)(C)C)C(=O)NS(=O)(=O)C1CC1
- CC50 [5]: > 100000 nM

- AUC at 4 h [8]: 0.75 µM·h
- half-life [1]: 2.2 h
- clearance [2]: 19 mL/min/kg
- EC50 [3]: 60 nM
- IC50 [4]: 7 nM
- AUC [7]: 2.67 µM·h
- Drug uptake [9]: 28094 ng
SMILES: C=C[C@@H]1C[C@]1(NC(=O)[C@@H]1C[C@@H](Oc2nccc3ccccc23)CN1C(=O)[C@@H](NC(=O)OC(C)(C)C)C(C)(C)C)C(=O)NS(=O)(=O)C1CC1
- CC50 [5]: > 100000 nM

- AUC at 4 h [8]: 10.4 µM·h
- half-life at 3 µM [10]: > 1 h
- half-life [1]: 4.4 h
- EC50 [3]: 2.8 nM
- EC50 [12]: 8.3 nM
- half-life [20]: 4 h
- Tmax [21]: 1.5 h
- IC50 [23]: 2000 nM
- Activity [24]: Active
- Km [25]: 1.4 µM
- Km [26]: 1.4 µM
- Km [27]: 1.4 µM
- Kp at 24 h [28]: 75
- Kp at 24 h [29]: 136
- bioavailability [30]: < 1%
- bioavailability [31]: 51%
- bioavailability [6]: 18%
- AUC [7]: 14.1 µM·h
- Drug uptake [9]: 64710 ng
SMILES: C=C[C@@H]1C[C@]1(NC(=O)[C@@H]1C[C@@H](Oc2nccc3cc(OC)ccc23)CN1C(=O)[C@@H](NC(=O)OC(C)(C)C)C(C)(C)C)C(=O)NS(=O)(=O)C1CC1
- Activity [11]: Non-toxic
- Activity [13]: Toxic
- Activity [14]: Toxic
- Activity [15]: Toxic
- Activity [16]: Toxic
- Activity [17]: Toxic
- Activity [18]: Toxic
- Activity [19]: Dose-dependent effect
- Activity [22]: Non-toxic
- Activity [32]: inactive
- Activity [33]: inactive
- Activity [34]: inactive
- CC50 [5]: > 100000 nM

- AUC at 4 h [8]: 0.38 µM·h
- EC50 [3]: 42 nM
- IC50 [4]: 2 nM
- Drug uptake [9]: 1205 ng
SMILES: C=C[C@@H]1C[C@]1(NC(=O)[C@@H]1C[C@@H](Oc2cncc3cc(OC)ccc23)CN1C(=O)[C@@H](NC(=O)OC(C)(C)C)C(C)(C)C)C(=O)NS(=O)(=O)C1CC1
- CC50 [5]: > 100000 nM

Source: ChEMBL document CHEMBL3124900, “Discovery and early clinical evaluation of BMS-605339, a potent and orally efficacious tripeptidic acylsulfonamide NS3 protease inhibitor for the treatment of hepatitis C virus infection” (J Med Chem, 2014)
